Source: ChEMBL document CHEMBL1125138, “1,3-Dialkyl-3-acyltriazenes, a novel class of antineoplastic alkylating agents” (J Med Chem, 1990)

Experiments:
SK-MEL-5 = test: Evaluated for the inhibitory concentration required to cause growth inhibition of SK-MEL-5 melanoma cell line using the MTT Cytotoxicity Assay; assay type: functional, cell-based; details: Homo sapiens
Procedure, shortened: (§1)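 MTT microculture tetrazolium growth assay on human cell lines and normal fibroblasts. Cells seeded at 1000 cells/well, with compound added 24 h after plating. Cultures then incubated a further 6 days at 37 °C before MTT read-out of growth versus untreated cells.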

A549 [1] = test: Evaluated for the antineoplastic activity against A549 lung (nonsmall cell) tumor xenograft in nude mice after administering 3 injections (intra peritoneally) at a dose of 200 mg/kg; assay type: functional, Homo sapiens
Procedure, shortened: (§2)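 Nude mice bearing human tumor xenografts; compound given intraperitoneally as three injections at 4-day intervals. Antitumor activity expressed as % T/C at each dose level. Performed under the NCI Developmental Therapeutics Program.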

[2] = Evaluated for the antineoplastic activity against M5 sarcoma tumor xenograft in nude mice after administering 4 injections (intra peritoneally) at a dose of 25 mg/kg; assay type: functional, Mus musculus
Procedure, shortened: (§3)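 M5 sarcoma-bearing mice given four intraperitoneal injections at 4-day intervals. Activity reported as % T/C per dose. Performed under the NCI Developmental Therapeutics Program.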

CCD 19Lu = test: Evaluated for the inhibitory concentration required to cause growth inhibition of CCD-19Lu fibroblasts cell line using the MTT Cytotoxicity Assay; assay type: functional, cell-based; details: Homo sapiens; procedure, shortened: as §1
[3] = Evaluated for the antineoplastic activity against M5 sarcoma tumor xenograft in nude mice after administering 4 injections (intra peritoneally) at a dose of 50 mg/kg; assay type: functional, Mus musculus; procedure, shortened: as §3
OVCAR-4 = test: Evaluated for the inhibitory concentration required to cause growth inhibition of OVCAR-4 ovarian cell line using the MTT Cytotoxicity Assay; assay type: functional, cell-based; details: Homo sapiens; procedure, shortened: as §1
DOD-1 = test: Evaluated for the inhibitory concentration required to cause growth inhibition of DOD-1 breast cell line using the MTT Cytotoxicity Assay; assay type: functional, cell-based; details: Homo sapiens; procedure, shortened: as §1
MCF7 = test: Evaluated for the inhibitory concentration required to cause growth inhibition of MCF-7 breast cell line using the MTT Cytotoxicity Assay; assay type: functional, cell-based; details: Homo sapiens; procedure, shortened: as §1
OVCAR-3 = test: Evaluated for the inhibitory concentration required to cause growth inhibition of OVCAR-3 ovarian cell line using the MTT Cytotoxicity Assay; assay type: functional, cell-based; details: Homo sapiens; procedure, shortened: as §1
NCI-H23 = test: Evaluated for the inhibitory concentration required to cause growth inhibition of H23 cell line of lung using the Microculture Tetrazolium (MTT) Cytotoxicity Assay; assay type: functional, cell-based; details: Homo sapiens; procedure, shortened: as §1
LOX IMVI = test: Evaluated for the inhibitory concentration required to cause growth inhibition of LOX melanoma cell line using the MTT Cytotoxicity Assay; assay type: functional, cell-based; details: Homo sapiens; procedure, shortened: as §1
U-251 = test: Evaluated for the inhibitory concentration required to cause growth inhibition of U251 cell line of central nervous system (CNS) using the MTT Cytotoxicity Assay; assay type: functional, cell-based; details: Homo sapiens
Procedure, shortened: (§4)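 MTT cell-growth assay in human cell lines: cells harvested and seeded at 1000 cells/well in 96-well plates. Compound added after 24 h, then cultures incubated a further 6 days at 37 °C. Growth measured with and without agent.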

TE-671 = test: Evaluated for the inhibitory concentration required to cause growth inhibition of TE-671 cell line of central nervous system (CNS)using the MTT Cytotoxicity Assay; assay type: functional, cell-based; details: Homo sapiens; procedure, shortened: as §1
NCI-H322M = test: Evaluated for the inhibitory concentration required to cause growth inhibition of H322M cell line of lung using the Microculture Tetrazolium (MTT) Cytotoxicity Assay; assay type: functional, cell-based; details: Homo sapiens; procedure, shortened: as §1
A549 [4] = test: Evaluated for the inhibitory concentration required to cause growth inhibition of A549Rem- cell line of lung using the MTT Cytotoxicity Assay; assay type: functional, cell-based; details: Homo sapiens; procedure, shortened: as §1
[5] = Evaluated for the antineoplastic activity against LOX amelanotic melanoma tumor xenograft in nude mice after administering 3 injections (intra peritoneally) at a dose of 50 mg/kg; assay type: functional, Homo sapiens; procedure, shortened: as §2
[6] = tested on: MAR BEL fibroblasts cell line; test: Evaluated for the inhibitory concentration required to cause growth inhibition of MAR BEL fibroblasts cell line using the MTT Cytotoxicity Assay; assay type: functional, cell-based; details: Homo sapiens; procedure, shortened: as §1
L1210 [7] = test: Evaluated for the antineoplastic activity against L1210 leukemia tumor xenograft in nude mice after administering 5 injections (intra peritoneally) at a dose of 60 mg/kg; assay type: functional, Mus musculus
Procedure, shortened: (§5)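 Mice bearing L1210 leukemia dosed intraperitoneally once daily for 5 successive days (five injections). Activity reported as % T/C at each dose. Performed under the NCI Developmental Therapeutics Program.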

A498 = test: Evaluated for the inhibitory concentration required to cause growth inhibition of A498Rem- renal cell line using the MTT Cytotoxicity Assay; assay type: functional, cell-based; details: Homo sapiens; procedure, shortened: as §1
NCI-H460 = test: Evaluated for the inhibitory concentration required to cause growth inhibition of H460 cell line of lung using the Microculture Tetrazolium (MTT) Cytotoxicity Assay; assay type: functional, cell-based; details: Homo sapiens; procedure, shortened: as §1
NCI-H522 (Homo sapiens) = test: Evaluated for the inhibitory concentration required to cause growth inhibition of H522 cell line of lung using the Microculture Tetrazolium (MTT) Cytotoxicity Assay
NCI-H125 = test: Evaluated for the inhibitory concentration required to cause growth inhibition of H125 cell line of lung using the Microculture Tetrazolium (MTT) Cytotoxicity Assay; assay type: functional, cell-based; details: Homo sapiens; procedure, shortened: as §1
A704 = test: Evaluated for the inhibitory concentration required to cause growth inhibition of A704Rem- renal cell line using the MTT Cytotoxicity Assay; assay type: functional, cell-based; details: Homo sapiens; procedure, shortened: as §1
[8] = Evaluated for the antineoplastic activity against LX-1 lung (small cell) tumor xenograft in nude mice after administering 3 injections (intra peritoneally) at a dose of 100 mg/kg; assay type: functional, Homo sapiens; procedure, shortened: as §2
HOS-TE85 = test: Evaluated for the inhibitory concentration required to cause growth inhibition of TE85Mer+ sarcoma cell line using the MTT Cytotoxicity Assay; assay type: functional, cell-based; details: Homo sapiens; procedure, shortened: as §1
RPMI-7951 = test: Evaluated for the inhibitory concentration required to cause growth inhibition of RPMI7951 melanoma cell line using the MTT Cytotoxicity Assay; assay type: functional, cell-based; details: Homo sapiens; procedure, shortened: as §1
L1210 [9] = test: Evaluated for the antineoplastic activity against L1210 leukemia tumor xenograft in nude mice after administering 5 injections (intra peritoneally) at a dose of 21.6 mg/kg; assay type: functional, Mus musculus; procedure, shortened: as §5
[10] = Evaluated for the antineoplastic activity against LX-1 lung (small cell) tumor xenograft in nude mice after administering 3 injections (intra peritoneally) at a dose of 25 mg/kg; assay type: functional, Homo sapiens; procedure, shortened: as §2
L1210 [11] = test: Evaluated for the antineoplastic activity against L1210 leukemia tumor xenograft in nude mice after administering 5 injections (intra peritoneally) at a dose of 36 mg/kg; assay type: functional, Mus musculus; procedure, shortened: as §5
A673 = test: Evaluated for the inhibitory concentration required to cause growth inhibition of A673Mer+ sarcoma cell line using the MTT Cytotoxicity Assay; assay type: functional, cell-based; details: Homo sapiens; procedure, shortened: as §1
[12] = Evaluated for the antineoplastic activity against LOX amelanotic melanoma tumor xenograft in nude mice after administering 3 injections (intra peritoneally) at a dose of 12.5 mg/kg; assay type: functional, Homo sapiens; procedure, shortened: as §2
[13] = Evaluated for the antineoplastic activity against LOX amelanotic melanoma tumor xenograft in nude mice after administering 3 injections (intra peritoneally) at a dose of 100 mg/kg; assay type: functional, Homo sapiens; procedure, shortened: as §2
A-427 = test: Evaluated for the inhibitory concentration required to cause growth inhibition of A427Mer- cell line of lung using the MTT Cytotoxicity Assay; assay type: functional, cell-based; details: Homo sapiens; procedure, shortened: as §1
[14] = Evaluated for the antineoplastic activity against LOX amelanotic melanoma tumor xenograft in nude mice after administering 3 injections (intra peritoneally) at a dose of 25 mg/kg; assay type: functional, Homo sapiens; procedure, shortened: as §2
NCI-H358 = test: Evaluated for the inhibitory concentration required to cause growth inhibition of H358M cell line of lung using the Microculture Tetrazolium (MTT) Cytotoxicity Assay; assay type: functional, cell-based; details: Homo sapiens; procedure, shortened: as §1
MX1 [15] = test: Evaluated for the antineoplastic activity against MX-1 mammary tumor xenograft in nude mice after administering 3 injections (intra peritoneally) at a dose of 150 mg/kg; assay type: functional, Homo sapiens; procedure, shortened: as §2
WiDr = test: Evaluated for the inhibitory concentration required to cause growth inhibition of WiDR colon cell line using the MTT Cytotoxicity Assay; assay type: functional, cell-based; details: Homo sapiens; procedure, shortened: as §4
A549 [16] = test: Evaluated for the antineoplastic activity against A549 lung (nonsmall cell) tumor xenograft in nude mice after administering 3 injections (intra peritoneally) at a dose of 100 mg/kg; assay type: functional, Homo sapiens; procedure, shortened: as §2
[17] = Evaluated for the antineoplastic activity against M5 sarcoma tumor xenograft in nude mice after administering 4 injections (intra peritoneally) at a dose of 12.5 mg/kg; assay type: functional, Mus musculus; procedure, shortened: as §3
[18] = Evaluated for the antineoplastic activity against LX-1 lung (small cell) tumor xenograft in nude mice after administering 3 injections (intra peritoneally) at a dose of 50 mg/kg; assay type: functional, Homo sapiens; procedure, shortened: as §2
MX1 [19] = test: Evaluated for the antineoplastic activity against MX-1 mammary tumor xenograft in nude mice after administering 3 injections (intra peritoneally) at a dose of 300 mg/kg; assay type: functional, Homo sapiens; procedure, shortened: as §2
Malme-3M = test: Evaluated for the inhibitory concentration required to cause growth inhibition of MALME-3M melanoma cell line using the MTT Cytotoxicity Assay; assay type: functional, cell-based; details: Homo sapiens; procedure, shortened: as §1
NCI/ADR-RES = test: Evaluated for the inhibitory concentration required to cause growth inhibition of MCF-7ADR breast cell line using the MTT Cytotoxicity Assay; assay type: functional, cell-based; details: Homo sapiens; procedure, shortened: as §1
A 172 = test: Evaluated for the inhibitory concentration required to cause growth inhibition of A172Mer- cell line of central nervous system (CNS) using the MTT Cytotoxicity Assay; assay type: functional, cell-based; details: Homo sapiens; procedure, shortened: as §1

C/N=N\N(C)C(=O)NC
IC50 (SK-MEL-5): 20 µM
T/C (A549 [1]): -27%
T/C [2]: 158%
IC50 (CCD 19Lu): 70 µM
T/C [3]: 177%
IC50 (OVCAR-4): 35 µM
IC50 (DOD-1): 38 µM
IC50 (MCF7): 30 µM
IC50 (OVCAR-3): 40 µM
IC50 (NCI-H23): 22 µM
IC50 (LOX IMVI): 19 µM
IC50 (U-251): 33 µM
IC50 (TE-671): 46 µM
IC50 (NCI-H322M): 42 µM
IC50 (A549 [4]): 60 µM
T/C [5]: 188%
IC50 [6]: 65 µM
T/C (L1210 [7]): 186%
IC50 (A498): 37 µM
IC50 (NCI-H460): 70 µM
IC50 (NCI-H522 (Homo sapiens)): 24 µM
IC50 (NCI-H125): 50 µM
IC50 (A704): 55 µM
T/C [8]: -55%
IC50 (HOS-TE85): 35 µM
IC50 (RPMI-7951): 37 µM
T/C (L1210 [9]): 132%
T/C [10]: 6%
T/C (L1210 [11]): 146%
IC50 (A673): 50 µM
T/C [12]: 131%
T/C [13]: 230%
IC50 (A-427): 9 µM
T/C [14]: 154%
IC50 (NCI-H358): 75 µM
T/C (MX1 [15]): 15%
IC50 (WiDr): 30 µM
T/C (A549 [16]): 8%
T/C [17]: 136%
T/C [18]: -34%
T/C (MX1 [19]): -13%
IC50 (Malme-3M): 22 µM
IC50 (NCI/ADR-RES): 35 µM
IC50 (A 172): 24 µM
